ChEMBL document CHEMBL1140904, “Synthesis and analysis of novel glycerolipids for the treatment of metabolic syndrome” (J Med Chem, 2009)
Calls of active or inactive are those of the source. The calls are words filed in the database; no cut-off is given here.

Assays:
Rattus norvegicus [1] = experiment: Effect on fatty acid composition in Wistar rat assessed as change in plasma LCn-6/18:2 level at dose equivalent to 85 umol of tetradecylthioacetic acid, po after 6 days; format: functional
Rattus norvegicus [2] = experiment: Effect on fatty acid composition in Wistar rat assessed as change in plasma LCPUFA, n-6 level at dose equivalent to 250 umol of tetradecylthioacetic acid, po after 6 days; format: functional
Rattus norvegicus [3] = experiment: Effect on fatty acid composition in Wistar rat assessed as change in plasma LCPUFA, n-6 level at dose equivalent to 85 umol of tetradecylthioacetic acid, po after 6 days; format: functional
Rattus norvegicus [4] = experiment: Effect on fatty acid composition in Wistar rat assessed as change in liver saturated fatty acid level at dose equivalent to 85 umol of tetradecylthioacetic acid, po after 6 days; format: functional
In short: (§1)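 Male Wistar rats were gavaged once daily for 6 days with compound in 0.5% CMC at 85 or 250 µmol TTA-equivalent per animal. Controls received palmitic acid. Liver was homogenized in 0.25 M sucrose/10 mM HEPES pH 7.4/1 mM EDTA at 0-4 °C. Lipids were extracted with chloroform:methanol 2:1 and spiked with 21:0 internal standard. Fatty acids were BF3-methanol transesterified and quantified as wt%. Values are mean ± SD, n=5.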

Rattus norvegicus [5] = experiment: Effect on fatty acid composition in Wistar rat assessed as change in plasma PUFA level at dose equivalent to 250 umol of tetradecylthioacetic acid, po after 6 days; format: functional
Rattus norvegicus [6] = experiment: Effect on fatty acid composition in Wistar rat assessed as change in plasma PUFA level at dose equivalent to 85 umol of tetradecylthioacetic acid, po after 6 days; format: functional
Rattus norvegicus [7] = experiment: Decrease in liver triacylglycerol level in Wistar rat at dose equivalent to 250 umol of tetradecylthioacetic acid, po after 6 days relative to control; format: functional; parameters: scale not given: the % may be the effect or the level left
In short: (§2)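 Male Wistar rats (170-210 g), housed in pairs with chow and water, were gavaged once daily for 6 days with test lipid in 0.5% (w/v) carboxymethylcellulose at 85 or 250 µmol TTA-equivalent per animal. Controls received palmitic acid in CMC. Plasma triacylglycerol and cholesterol were measured with an enzymatic kit, and liver levels were also determined. Values are mean ± SD, n=5 rats.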

Rattus norvegicus [8] = experiment: Decrease in liver cholesterol level in Wistar rat at dose equivalent to 250 umol of tetradecylthioacetic acid, po after 6 days relative to control; format: functional; parameters: scale not given: the % may be the effect or the level left; in short: as §2
Rattus norvegicus [9] = experiment: Induction of PPAR-alpha-regulated mitochondrial fatty acyl-CoA oxidase activity in Wistar rat at dose equivalent to 250 umol of tetradecylthioacetic acid, po after 6 days relative to control; format: functional; conditions: in the assay text read “peroxisomal fatty acyl-CoA oxidase” for “mitochondrial fatty acyl-CoA oxidase”
In short: (§3)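 Rats were dosed by gastric intubation for 6 days at 85 or 250 µmol TTA-equivalent in 0.5% CMC, with palmitic acid controls. Fatty acyl-CoA oxidase was measured in the liver postnuclear fraction by a coupled assay, following H2O2 production as the rise in dichlorofluorescein absorbance with palmitoyl-CoA. Mean ± SD, n=5.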

Rattus norvegicus [10] = experiment: Effect on fatty acid composition in Wistar rat assessed as change in liver LCn-6/18:2 level at dose equivalent to 85 umol of tetradecylthioacetic acid, po after 6 days; format: functional; in short: as §1
Rattus norvegicus [11] = experiment: Induction of PPAR-alpha-regulated fatty acyl-CoA oxidase activity in po dosed Wistar rat after 6 days; format: functional, organism-based; in short: as §3
Rattus norvegicus [12] = experiment: Effect on fatty acid composition in Wistar rat assessed as change in liver 18;2, n-6 level at dose equivalent to 250 umol of tetradecylthioacetic acid, po after 6 days; format: functional; in short: as §1
Rattus norvegicus [13] = experiment: Effect on fatty acid composition in Wistar rat assessed as change in liver saturated fatty acid level at dose equivalent to 250 umol of tetradecylthioacetic acid, po after 6 days; format: functional; in short: as §1
Rattus norvegicus [14] = experiment: Decrease in plasma triacylglycerol level in po dosed Wistar rat after 6 days; format: functional, organism-based; in short: as §2
Rattus norvegicus [15] = experiment: Effect on fatty acid composition in Wistar rat assessed as change in liver 18;2, n-6 level at dose equivalent to 85 umol of tetradecylthioacetic acid, po after 6 days; format: functional; in short: as §1
Rattus norvegicus [16] = experiment: Decrease in plasma cholesterol level in Wistar rat at dose equivalent to 250 umol of tetradecylthioacetic acid, po after 6 days relative to control; format: functional; parameters: scale not given: the % may be the effect or the level left; in short: as §2
Rattus norvegicus [17] = experiment: Increase in [1-14C]palmitoyl-CoA oxidation in Wistar rat liver homogenate at 250 uM, po after 6 days; format: functional, organism-based
In short: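 Rats were dosed by gastric intubation for 6 days with 85 or 250 µmol TTA-equivalent in 0.5% CMC, with palmitic acid controls. Liver was homogenized in 0.25 M sucrose, 10 mM HEPES pH 7.4, 1 mM EDTA at 0-4 °C. Palmitoyl-CoA oxidation was read as acid-soluble products from [1-14C]-palmitoyl-CoA in the postnuclear fraction. Mean ± SD, n=5.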

Rattus norvegicus [18] = experiment: Effect on fatty acid composition in Wistar rat assessed as change in plasma MUFA level at dose equivalent to 250 umol of tetradecylthioacetic acid, po after 6 days; format: functional
Rattus norvegicus [19] = experiment: Decrease in plasma triacylglycerol level in Wistar rat at dose equivalent to 250 umol of tetradecylthioacetic acid, po after 6 days relative to control; format: functional; parameters: scale not given: the % may be the effect or the level left; in short: as §2
Rattus norvegicus [20] = experiment: Effect on fatty acid composition in Wistar rat assessed as change in plasma saturated fatty acid level at dose equivalent to 85 umol of tetradecylthioacetic acid, po after 6 days; format: functional
Rattus norvegicus [21] = experiment: Effect on fatty acid composition in Wistar rat assessed as change in liver MUFA level at dose equivalent to 250 umol of tetradecylthioacetic acid, po after 6 days; format: functional; in short: as §1
Rattus norvegicus [22] = experiment: Induction of PPAR-alpha-regulated CPT2 activity in po dosed Wistar rat after 6 days relative to control; format: functional
In short: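 Wistar rats were dosed orally for 6 days (85 or 250 µmol TTA-equivalent in 0.5% CMC; palmitic acid controls). CPT-II activity was measured in the liver mitochondrial fraction, prepared from sucrose/HEPES pH 7.4/EDTA homogenate at 0-4 °C. Means ± SD from 5 rats per group.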

Rattus norvegicus [23] = experiment: Effect on fatty acid composition in Wistar rat assessed as change in liver MUFA level at dose equivalent to 85 umol of tetradecylthioacetic acid, po after 6 days; format: functional; in short: as §1
Rattus norvegicus [24] = experiment: Effect on fatty acid composition in Wistar rat assessed as change in plasma saturated fatty acid level at dose equivalent to 250 umol of tetradecylthioacetic acid, po after 6 days; format: functional
Rattus norvegicus [25] = experiment: Effect on fatty acid composition in Wistar rat assessed as change in liver PUFA level at dose equivalent to 250 umol of tetradecylthioacetic acid, po after 6 days; format: functional; in short: as §1
Rattus norvegicus [26] = experiment: Induction of PPAR-alpha-regulated HMG-CoA synthase activity in po dosed Wistar rat after 6 days; format: functional, organism-based
In short: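 Wistar rats were gavaged daily for 6 days at 85 or 250 µmol TTA-equivalent in 0.5% CMC, with palmitic acid controls. HMG-CoA synthase activity was assayed in the liver postnuclear fraction by the Clinkenbeard method. Mean ± SD, 5 rats/group.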

Rattus norvegicus [27] = experiment: Plasma concentration in Wistar rat assessed as tetradecylthioacetic acid at dose equivalent to 85 umol of tetradecylthioacetic acid, po after 6 days; format: ADME, organism-based; conditions: in vivo, 144 h
Liver = experiment: Drug concentration in Wistar rat liver assessed as tetradecylthioacetic acid at dose equivalent to 85 umol of tetradecylthioacetic acid, po after 6 days; format: ADME, organism-based; conditions: in vivo, 144 h; in short: as §1
Rattus norvegicus [28] = experiment: Effect on fatty acid composition in Wistar rat assessed as change in liver LCn-6/18:2 level at dose equivalent to 250 umol of tetradecylthioacetic acid, po after 6 days; format: functional; in short: as §1

SMILES: CCCCCCCCCCCCCCSCC(=O)OC[C@H](COP(=O)([O-])OCC[N+](C)(C)C)OC(=O)CSCCCCCCCCCCCCCC [PHOSPHATIDYLCHOLINE]
- Activity (Rattus norvegicus [1]): 0.97%
- Activity (Rattus norvegicus [2]): 22.07%
- Activity (Rattus norvegicus [3]): 19.06%
- Activity (Rattus norvegicus [4]): 39.67%
- Activity (Rattus norvegicus [5]): 1.86%
- Activity (Rattus norvegicus [6]): 2.42%
- Activity (Rattus norvegicus [7]): 25%
- Activity (Rattus norvegicus [8]): 20%
- fold change (FC) (Rattus norvegicus [9]): 5
- Activity (Rattus norvegicus [10]): 2.19%
- Activity (Rattus norvegicus [11]): Dose-dependent effect
- Activity (Rattus norvegicus [12]): 8.79%
- Activity (Rattus norvegicus [13]): 39.22%
- Activity (Rattus norvegicus [14]): Dose-dependent effect
- Activity (Rattus norvegicus [15]): 11.99%
- Activity (Rattus norvegicus [16]): 60%
- Activity (Rattus norvegicus [17]): inactive
- Activity (Rattus norvegicus [18]): 21.62%
- Activity (Rattus norvegicus [19]): 60%
- Activity (Rattus norvegicus [20]): 35.65%
- Activity (Rattus norvegicus [21]): 16.33%
- fold change (FC) (Rattus norvegicus [22]): 3
- Activity (Rattus norvegicus [23]): 16.66%
- Activity (Rattus norvegicus [24]): 35.25%
- Activity (Rattus norvegicus [25]): 4.05%
- Activity (Rattus norvegicus [26]): Dose-dependent effect
- Drug uptake (Rattus norvegicus [27]): 0.9%
- Drug uptake (Liver): 1.28%
- Drug uptake (Liver; in the assay text read “equivalent to 250 umol” for “equivalent to 85 umol”): 3.34%
- Activity (Rattus norvegicus [28]): 3.49%
